Source: PMC6383364 (ACS chemical biology, 2019)

Columns and labels:
ALDHs = assay: ABPP reactivity with ALDHs in human cells; format: cell-based; details: N-methyl compounds
[1] = format: in vivo; details: rat; for CSF AUC0–7 / CSF Cmax / Brain AUC0–7 / Brain Cmax: after BIA 10–2474 (1) 10 mg/kg p.o.; for Plasma AUC0–7: after BIA 10–2474 (1) 10 mg/kg p.o. in 0.5% methylcellulose; for Brain AUC0–7 / Brain Cmax: not corrected for binding to tissues
Method in brief: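 Rats were dosed orally at 10 mg/kg in 0.5% methylcellulose. The parent compound and its metabolites were quantified in plasma, brain and CSF. Cmax and AUC0–7 were derived for each analyte.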

~50–55 kDa protein = assay: Gel-based CC-ABPP in CCF-STTG1 human astrocytoma cells; format: cell-based; details: pre-treatment 10 µM, 1 h, then probes 7 and 8
Method in brief: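 CCF-STTG1 human astrocytoma cells were pretreated in situ with DMSO or the parent test compound (10 μM, 1 h), then given the matching alkyne probe (1 μM, 1 h). Probe-labelled proteins were conjugated by CuAAC to a rhodamine-azide reporter, resolved by SDS-PAGE and detected by in-gel fluorescence scanning.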

ALDH2 [2] = target: T1, ALDH2 (Homo sapiens, UniProt P05091); assay: LC-MS characterisation of the adduct with ALDH2 from treated HEK293T cells; format: cell-based; details: HEK293T cells expressing FLAG-tagged WT-ALDH2, 10 µM, 1 h; LC-MS-based proteomics
T1 sequence (P05091 18-517): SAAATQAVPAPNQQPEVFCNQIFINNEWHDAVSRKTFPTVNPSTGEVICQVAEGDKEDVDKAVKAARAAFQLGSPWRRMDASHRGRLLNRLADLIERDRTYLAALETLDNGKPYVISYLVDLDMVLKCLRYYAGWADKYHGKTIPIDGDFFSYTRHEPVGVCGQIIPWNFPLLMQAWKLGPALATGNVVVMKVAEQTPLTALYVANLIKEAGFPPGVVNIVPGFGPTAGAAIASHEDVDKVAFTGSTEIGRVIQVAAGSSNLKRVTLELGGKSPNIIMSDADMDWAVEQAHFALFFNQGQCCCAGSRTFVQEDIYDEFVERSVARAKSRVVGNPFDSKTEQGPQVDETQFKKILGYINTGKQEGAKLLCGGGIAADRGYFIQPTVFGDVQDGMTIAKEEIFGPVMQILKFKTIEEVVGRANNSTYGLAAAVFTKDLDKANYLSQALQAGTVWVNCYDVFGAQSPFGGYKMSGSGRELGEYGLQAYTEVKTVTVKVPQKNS

ALDH9A1 = ALDH9A1 (Homo sapiens, UniProt P49189); assay: isoTOP-ABPP cysteine reactivity in SW620 cells: ALDH9A1; format: cell-based; details: 10 µM, 1 h
Method in brief: (§1)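 SW620 cells were treated with test compound (10 μM, 1 h; light) or DMSO (heavy). Cysteine reactivity was then profiled globally by isoTOP-ABPP using an alkynylated iodoacetamide probe (IA-alkyne). Heavy/light ratios for quantified cysteines were averaged across four independent biological replicates.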

ALDH2 [3] = target: T1, ALDH2; assay: Quantitative MS-based CC-ABPP and Western blot in CCF-STTG1 cells: ALDH2; format: cell-based; details: pre-treatment 10 µM, 1 h, then corresponding probe 7 or 8
Method in brief: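 CCF-STTG1 cells were grown in isotopically heavy or light amino-acid media. Cells received DMSO (heavy) or test compound (light; 10 μM, 1 h), followed by the corresponding clickable probe (1 μM, 1 h). Heavy/light protein ratios were averaged from quantified peptides across two independent biological replicates. Streptavidin-enriched fractions, with or without parent pretreatment, were immunoblotted with anti-ALDH2.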

ALDH2 [4] = target: T1, ALDH2; assay: isoTOP-ABPP cysteine reactivity in SW620 cells: ALDH2; format: cell-based; details: 10 µM, 1 h
Method in brief: as §1

ALDH5A1 = target: T2, ALDH5A1 (Homo sapiens, UniProt P51649); assay: isoTOP-ABPP cysteine reactivity in SW620 cells: ALDH5A1; format: cell-based; details: 10 µM, 1 h, Table S2
T2 sequence (P51649 48-535): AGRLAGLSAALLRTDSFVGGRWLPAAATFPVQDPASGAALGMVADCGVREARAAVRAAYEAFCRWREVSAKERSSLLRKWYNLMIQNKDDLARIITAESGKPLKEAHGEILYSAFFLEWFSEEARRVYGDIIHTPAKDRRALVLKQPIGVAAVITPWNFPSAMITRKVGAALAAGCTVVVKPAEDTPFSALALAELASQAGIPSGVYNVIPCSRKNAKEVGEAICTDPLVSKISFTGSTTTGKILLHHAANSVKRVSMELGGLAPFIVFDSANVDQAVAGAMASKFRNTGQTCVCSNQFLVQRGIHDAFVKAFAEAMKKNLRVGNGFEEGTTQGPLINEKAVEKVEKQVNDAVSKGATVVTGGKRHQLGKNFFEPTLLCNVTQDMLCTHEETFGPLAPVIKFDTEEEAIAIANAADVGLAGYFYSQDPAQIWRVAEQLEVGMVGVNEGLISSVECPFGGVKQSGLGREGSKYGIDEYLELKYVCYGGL
Method in brief: as §1

ALDH9A1, sequence (P49189 whole entry): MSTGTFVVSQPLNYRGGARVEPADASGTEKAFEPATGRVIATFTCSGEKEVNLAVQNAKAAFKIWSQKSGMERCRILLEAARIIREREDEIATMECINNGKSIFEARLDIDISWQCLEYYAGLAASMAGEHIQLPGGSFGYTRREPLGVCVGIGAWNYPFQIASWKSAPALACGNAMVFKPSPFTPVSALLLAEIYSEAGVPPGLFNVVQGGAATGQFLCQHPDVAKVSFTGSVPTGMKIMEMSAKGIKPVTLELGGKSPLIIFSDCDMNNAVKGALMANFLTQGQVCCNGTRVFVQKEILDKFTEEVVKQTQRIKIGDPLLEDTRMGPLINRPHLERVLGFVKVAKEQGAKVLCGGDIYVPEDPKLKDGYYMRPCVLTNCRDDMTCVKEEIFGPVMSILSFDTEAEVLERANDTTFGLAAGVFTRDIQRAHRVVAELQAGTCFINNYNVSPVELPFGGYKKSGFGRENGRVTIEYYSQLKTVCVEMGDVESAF

Row | CSF AUC0–7 [1] | CSF Cmax [1] | Plasma AUC0–7 [1] | Brain AUC0–7 [1] | Brain Cmax [1] | Adduct with C319 on ALDH2 (ALDH2 [2]) | IA-alkyne reactivity of C288 of ALDH9A1 (ALDH9A1) | Blockade of probe enrichment of ALDH2 (Western blotting) (ALDH2 [3]) | IA-alkyne reactivity of C319 of ALDH2 (ALDH2 [4]) | IA-alkyne reactivity of other cysteine (C386) of ALDH2 (ALDH2 [4]) | IA-alkyne reactivity of C340 of ALDH5A1 (ALDH5A1) | SMILES | Reaction with ALDHs (ALDHs) | Blockade of probe labelling of ~50–55 kDa protein (~50–55 kDa protein)
1 | 4000 ng·h/mL | 1300 ng/mL | 13800 ng·h/mL | 2480 ng·h/mL | 939 ng/mL | – | – | – | – | – | – | CN(C(=O)n1cnc(-c2ccc[n+]([O-])c2)c1)C1CCCCC1 [BIA 10–2474 (1)] | fail to react | –
2 | 113 ng·h/mL | 36.2 ng/mL | 306 ng·h/mL | 185 ng·h/mL | 252 ng/mL | – | – | – | – | – | – | CN(C(=O)n1cnc(-c2cccnc2)c1)C1CCCCC1 [compound 2] | – | –
3 | 15.6 ng·h/mL | 5.03 ng/mL | 323 ng·h/mL | 11.8 ng·h/mL | 4.57 ng/mL | S-thiocarbamate adduct | blocked | blockade | blocked | unperturbed | unchanged | O=C(NC1CCCCC1)n1cnc(-c2ccc[n+]([O-])c2)c1 [compound 3] | – | blocked
